Experimental data from ChEMBL document CHEMBL1156597, “Structure-activity relationship of kahalalide F synthetic analogues” (J Med Chem, 2008).

Tests used:
[1] = test system: DU-145; assay: Cytotoxicity against human DU145 cells after 48 hrs by SRB assay; type: functional, cell-based; conditions: Homo sapiens, DU-145, 48 h; for GI50: read-out: GI50; for CC50: read-out: LC50 (the source's name)
Procedure, shortened: (§1)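 Cells grown in RPMI 1640 with 10% FBS and penicillin/streptomycin at 37 °C and 5% CO₂, trypsinized, then seeded at 5 × 10³/well. After 18 h drug-free attachment, samples in DMSO/EtOH/PBS (0.5:0.5:99) were added for 48 h continuous exposure. Cells were fixed with cold TCA (1 h, 4 °C) and stained with SRB (10 min). Tris-solubilized stain read at 490 nm. Triplicate wells, mean ± SD; GI₅₀ derived.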

[2] = test system: LNCaP; assay: Cytotoxicity against human LNcaP cells after 48 hrs by SRB assay; type: functional; conditions: for CC50: read-out: LC50 (the source's name); procedure, shortened: as §1
[3] = Cytotoxicity against human IGROV cells after 48 hrs by SRB assay; type: functional; conditions: for CC50: read-out: LC50 (the source's name); procedure, shortened: as §1
[4] = Cytotoxicity against human IGROV-ET cells after 48 hrs by SRB assay; type: functional; conditions: for CC50: read-out: LC50 (the source's name); procedure, shortened: as §1
[5] = test system: SK-BR-3; assay: Cytotoxicity against human SKBR3 cells after 48 hrs by SRB assay; type: functional; conditions: SK-BR-3, 48 h; for CC50: read-out: LC50 (the source's name); procedure, shortened: as §1
[6] = test system: SK-MEL-28; assay: Cytotoxicity against human SK-MEL-28 cells after 48 hrs by SRB assay; type: functional, cell-based; conditions: Homo sapiens, SK-MEL-28, 48 h; for GI50: read-out: GI50; for CC50: read-out: LC50 (the source's name); procedure, shortened: as §1
[7] = test system: A549; assay: Cytotoxicity against human A549 cells after 48 hrs by SRB assay; type: functional, cell-based; conditions: Homo sapiens, A549, 48 h; for GI50: read-out: GI50; procedure, shortened: as §1
[8] = test system: K562; assay: Cytotoxicity against human K562 cells after 48 hrs by SRB assay; type: functional; conditions: K562, 48 h; for CC50: read-out: LC50 (the source's name); procedure, shortened: as §1
[9] = test system: PANC-1; assay: Cytotoxicity against human PANC1 cells after 48 hrs by SRB assay; type: functional; conditions: PANC-1, 48 h; for CC50: read-out: LC50 (the source's name); procedure, shortened: as §1
[10] = test system: HT-29; assay: Cytotoxicity against human HT29 cells after 48 hrs by SRB assay; type: functional, cell-based; conditions: Homo sapiens, HT-29, 48 h; for CC50: read-out: LC50 (the source's name); procedure, shortened: as §1
[11] = test system: LoVo; assay: Cytotoxicity against human LoVo cells after 48 hrs by SRB assay; type: functional; conditions: for CC50: read-out: LC50 (the source's name)
[12] = test system: LoVo; assay: Cytotoxicity against human doxorubicin resistant LoVo cells after 48 hrs by SRB assay; type: functional; conditions: for CC50: read-out: LC50 (the source's name); procedure, shortened: as §1
[13] = test system: HeLa; assay: Cytotoxicity against human HeLa cells after 48 hrs by SRB assay; type: functional; conditions: for CC50: read-out: LC50 (the source's name); procedure, shortened: as §1
[14] = Cytotoxicity against human HeLa-APL cells after 48 hrs by SRB assay; type: functional; procedure, shortened: as §1

Q: Which TGI [1] does the source give for `C/C=C1\NC(=O)[C@H](Cc2ccccc2)NC(=O)[C@@H](C(C)C)NC(=O)[C@@H]([C@H](C)CC)NC(=O)[C@H](NC(=O)[C@H](NC(=O)[C@H](CCCCN)NC(=O)[C@H]2CCCN2C(=O)[C@H](NC(=O)[C@@H](NC(=O)[C@@H](NC(=O)[C@H](NC(=O)CCCC(C)C)C(C)C)[C@@H](C)O)C(C)C)C(C)C)[C@H](C)CC)[C@H](C)OC(=O)[C@H](C(C)C)NC1=O` here?
A: 2.44 µM

Q: What about the GI50 [1] of the same molecule?
A: 1.29 µM

Q: What about the CC50 [1] of the same molecule?
A: 3.17 µM

Q: And the GI50 [2]?
A: 1.33 µM

Q: And the TGI [2]?
A: 1.15 µM

Q: And the CC50 [2]?
A: 0.985 µM

Q: What about the GI50 [3] of the same molecule?
A: 0.568 µM

Q: What about the GI50 ([3]; read-out: GI50) of the same molecule?
A: 0.562 µM

Q: What about the CC50 [3] of the same molecule?
A: 5.72 µM

Q: And the GI50 [4]?
A: 0.619 µM

Q: What about the GI50 ([4]; read-out: GI50) of the same molecule?
A: 0.645 µM

Q: And the CC50 [4]?
A: 0.587 µM

Q: What about the TGI [5] of the same molecule?
A: 0.366 µM

Q: What about the GI50 ([5]; read-out: GI50) of the same molecule?
A: 0.385 µM

Q: What about the CC50 [5] of the same molecule?
A: 0.351 µM

Q: And the TGI [6]?
A: 1.27 µM

Q: And the GI50 [6]?
A: 1.47 µM

Q: And the CC50 [6]?
A: 1.37 µM

Q: What about the LC50 [7] of the same molecule?
A: 1.34 µM

Q: And the TGI [7]?
A: 1.39 µM

Q: And the GI50 [7]?
A: 1.44 µM

Q: And the GI50 [8]?
A: 9.35 µM

Q: And the TGI [8]?
A: 14.7 µM

Q: And the CC50 [8]?
A: 4.77 µM

Q: What about the GI50 [9] of the same molecule?
A: 5.11 µM

Q: And the TGI [9]?
A: 4.55 µM

Q: What about the CC50 [9] of the same molecule?
A: 2.21 µM

Q: And the GI50 [10]?
A: 0.521 µM

Q: And the TGI [10]?
A: 0.422 µM

Q: What about the CC50 [10] of the same molecule?
A: 0.34 µM

Q: What about the GI50 [11] of the same molecule?
A: 0.426 µM

Q: And the TGI [11]?
A: 0.379 µM

Q: And the CC50 [11]?
A: 0.337 µM

Q: What about the GI50 [12] of the same molecule?
A: 0.301 µM

Q: And the TGI [12]?
A: 0.28 µM

Q: What about the CC50 [12] of the same molecule?
A: 0.0366 µM

Q: And the GI50 [13]?
A: 0.91 µM

Q: What about the TGI [13] of the same molecule?
A: 0.776 µM

Q: What about the CC50 [13] of the same molecule?
A: 0.883 µM

Q: And the GI50 [14]?
A: 0.512 µM

Q: And the LC50 (concentration giving 50% net cell kill) [14]?
A: 0.757 µM

Q: What about the TGI [14] of the same molecule?
A: 0.664 µM

Q: Which CC50 [1] does the source give for `C/C=C1\NC(=O)[C@H](Cc2ccccc2)NC(=O)[C@@H](C(C)C)NC(=O)[C@@H]([C@H](C)CC)NC(=O)[C@H](NC(=O)[C@H](NC(=O)[C@H](CCCN)NC(=O)[C@H]2CCCN2C(=O)[C@H](NC(=O)[C@@H](NC(=O)[C@@H](NC(=O)[C@H](NC(=O)CCCC(C)C)C(C)C)[C@@H](C)O)C(C)C)C(C)C)[C@H](C)CC)[C@@H](C)OC(=O)[C@H](C(C)C)NC1=O` here?
A: 10.6 µM

Q: And the GI50 [2]?
A: 19.3 µM

Q: What about the TGI [2] of the same molecule?
A: 20.3 µM

Q: And the CC50 [2]?
A: 4.92 µM

Q: What about the TGI [3] of the same molecule?
A: 106 µM

Q: And the GI50 ([3]; read-out: GI50)?
A: 73.2 µM

Q: What about the CC50 [3] of the same molecule?
A: 72.4 µM

Q: And the TGI [4]?
A: 4.48 µM

Q: What about the GI50 ([4]; read-out: GI50) of the same molecule?
A: 3.76 µM

Q: What about the CC50 [4] of the same molecule?
A: 2.13 µM

Q: What about the CC50 [5] of the same molecule?
A: 1.69 µM

Q: What about the CC50 [6] of the same molecule?
A: 1.77 µM

Q: And the LC50 [7]?
A: 1.92 µM

Q: What about the CC50 [8] of the same molecule?
A: 4.42 µM

Q: What about the CC50 [9] of the same molecule?
A: 8.9 µM

Q: What about the CC50 [10] of the same molecule?
A: 3.79 µM

Q: What about the CC50 [11] of the same molecule?
A: 5.54 µM

Q: And the GI50 [12]?
A: 6.03 µM

Q: What about the TGI [12] of the same molecule?
A: 7.37 µM

Q: What about the CC50 [12] of the same molecule?
A: 4.08 µM

Q: What about the CC50 [13] of the same molecule?
A: 1.91 µM

Q: What about the LC50 (concentration giving 50% net cell kill) [14] of the same molecule?
A: 2.36 µM

Q: Which results are given for `C/C=C1\NC(=O)[C@H](Cc2ccccc2)NC(=O)[C@@H](C(C)C)NC(=O)[C@@H]([C@H](C)CC)NC(=O)[C@H](NC(=O)[C@H](NC(=O)[C@H](CCCN)NC(=O)[C@H]2CCCN2C(=O)[C@H](NC(=O)[C@@H](NC(=O)[C@@H](NC(=O)[C@H](NC(=O)CCCC(C)C)C(C)C)[C@@H](C)O)C(C)C)C(C)C)[C@H](C)CC)COC(=O)[C@H](C(C)C)NC1=O`?
A: TGI [1]: 5.21 µM; GI50 [1]: 5.04 µM; CC50 [1]: 5.37 µM; GI50 [2]: 3.37 µM; TGI [2]: 3.36 µM; CC50 [2]: 2.14 µM; TGI [3]: 25.1 µM; GI50 ([3]; read-out: GI50): 16.7 µM; CC50 [3]: 33.8 µM; GI50 [4]: 0.753 µM; GI50 ([4]; read-out: GI50): 0.62 µM; CC50 [4]: 0.663 µM; CC50 [5]: 0.61 µM; TGI [6]: 1.5 µM; GI50 [6]: 1.9 µM; CC50 [6]: 1.18 µM; LC50 [7]: 1.27 µM; TGI [7]: 1.35 µM; GI50 [7]: 1.44 µM; CC50 [8]: 4.46 µM; CC50 [9]: 8.97 µM; GI50 [10]: 0.983 µM; TGI [10]: 1.54 µM; CC50 [10]: 1.97 µM; GI50 [11]: 0.457 µM; TGI [11]: 0.513 µM; CC50 [11]: 0.62 µM; GI50 [12]: 0.353 µM; TGI [12]: 0.367 µM; CC50 [12]: 0.384 µM; CC50 [13]: 1.47 µM; GI50 [14]: 1.93 µM; LC50 (concentration giving 50% net cell kill) [14]: 1.32 µM; TGI [14]: 1.65 µM
